In one assay the test system is Human alphaherpesvirus 1. Put plainly: Antiviral activity against HSV1-induced cytopathic effect in human rhabdomyosarcoma cells assessed as suppression of viral replication. It counts as functional, organism-based. A digest of the protocol:
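HSV-1 infected human rhabdomyosarcoma (RD) cell culture; cytopathic effect based method. Compound predissolved in 10% ethanol, then twofold dilutions made in maintenance medium 199. Criterion: reduction of virus titer relative to untreated infected control; concentrations suppressing virus replication by 50% and 90% calculated (EC50, EC90).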
On the technique in general: Protection from cytopathic effect is a common read-out in antiviral testing.

A short description of assay [1]: Cytotoxicity against human rhabdomyosarcoma cells assessed as maximum non-toxic concentrations after 72 hrs. It counts as functional. The method, boiled down:
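Non-infected RD cell cultures exposed to compound for 72 h; maximum non-toxic concentration determined.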

The test system of assay [2] is Peritoneal macrophage cell. Description: Inhibition of zymosan-stimulated ROS production in rat peritoneal macrophages. It counts as functional, cell-based. A digest of the protocol:
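ROS generation measured by luminol-dependent chemiluminescence with and without compound; EC50 and EC90 taken as concentrations lowering luminescence intensity by 50% and 90%.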

The structures appear in SMILES notation. Activity calls are given as the source filed them.

With `CC(C)(C)c1cc(Nc2ccccc2)c(O)c(C(C)(C)C)c1`, the EC50 (commonly the concentration at which the effect is half-maximal) with Human alphaherpesvirus 1 was found to be 23 µM; in assay [2], 9.8 µM. In addition, the EC90 (usually the concentration needed for an effect of 90%) in the assay on Human alphaherpesvirus 1 is 169 µM. The Activity in assay [1] was 336.7 µM.
In the case of `CCCC(=O)Nc1cc(C(C)(C)C)cc(C(C)(C)C)c1O`, in the assay on Human alphaherpesvirus 1, the EC50 is 8.6 µM and the 90% effect concentration (EC90) was 14.1 µM. In assay [1], the Activity is 686.2 µM. Besides, the outcome in assay [2] was inactive.
Turning to `CC(C)(C)c1cc(N)c(O)c(C(C)(C)C)c1`, in the assay with Human alphaherpesvirus 1, the EC50 was 87.3 µM and the EC90 amounted to 288 µM. For the same molecule, in assay [1], the Activity is 113.2 µM. The EC50 in assay [2] was 0.06 µM.
Turning to `CC(=O)Nc1cc(C(C)(C)C)cc(C(C)(C)C)c1O`, in the assay with Human alphaherpesvirus 1, the half-maximal effective concentration (EC50) worked out at 8.5 µM and the EC90 amounted to 14.8 µM. For the same molecule, in assay [1], the Activity is 379.7 µM. Moreover, the result in assay [2] was inactive.
The matching figures for `CCC(=O)Nc1cc(C(C)(C)C)cc(C(C)(C)C)c1O`: 38.2 µM, 64.5 µM, 720.9 µM and “inactive”.
As to `COc1c(NC(C)=O)cc(C(C)(C)C)cc1C(C)(C)C`, in the assay on Human alphaherpesvirus 1, the 50% effective concentration (EC50) amounted to 798 µM and the concentration for an effect of 90% (EC90) turned out to be 1960 µM. Also, the Activity in assay [1] turned out to be 1444 µM.
In the case of `COc1c(Nc2ccccc2)cc(C(C)(C)C)cc1C(C)(C)C`, in the assay on Human alphaherpesvirus 1, the EC50 is 255 µM and the EC90 is 624 µM. In assay [1], the Activity was 722 µM. Moreover, the result in assay [2] was inactive.
